The record followed here is ChEMBL document CHEMBL1146375, “Synthetic studies on novel benzimidazolopeptides with antimicrobial, cytotoxic and anthelmintic potential” (2007).

A word on the inhibition: it is the relative decrease from the control value, in per cent. Read a high inhibition as strong suppression. A word on the CC50: it is the concentration that lowers cell viability or growth by half. High values mean lower toxicity to the cells, low ones greater toxicity to the cells.

Assay type in all cases: functional
Assay [1] can be described thus: Growth inhibition of DLA cells at 3.91 ug/mL after 3 hrs. To be noted: Mus musculus. In short, it runs like this:
(§1)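 DLA and EAC cells passaged intraperitoneally in albino mice, harvested after 15–20 days and adjusted to 1 × 10⁶ cells/mL. Dilutions in Dulbecco's medium (500–31.25, some down to 3.91 µg/mL; 5-FU reference) mixed 1:1 with cells and held 3 h at 37 °C. Trypan blue exclusion gave % growth inhibition; CTC50 by graphical extrapolation.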

Assay [2] can be described thus: Growth inhibition of DLA cells at 7.81 ug/mL after 3 hrs. The conditions noted are these: Mus musculus. A digest of the protocol: as §1
The nature of assay [3]: Growth inhibition of DLA cells at 31.25 ug/mL after 3 hrs. To be noted: Mus musculus. In short, it runs like this:
as §1

Assay [4] can be described thus: Growth inhibition of EAC cells at 500 ug/mL after 3 hrs. To be noted: Mus musculus, Ehrlich. In short, it runs like this: as §1
The nature of assay [5]: Growth inhibition of DLA cells at 15.63 ug/mL after 3 hrs. To be noted: Mus musculus. In short, it runs like this: as §1
Assay [6] can be described thus: Growth inhibition of EAC cells at 3.91 ug/mL after 3 hrs. The conditions noted are these: Mus musculus, Ehrlich. In short, it runs like this:
as §1

Assay [7] can be described thus: Growth inhibition of DLA cells after 3 hrs. The conditions noted are these: Mus musculus. A digest of the protocol:
as §1

The nature of assay [8]: Growth inhibition of DLA cells at 62.5 ug/mL after 3 hrs. To be noted: Mus musculus. In short, it runs like this: as §1
Assay [9] can be described thus: Growth inhibition of EAC cells at 7.81 ug/mL after 3 hrs. To be noted: Mus musculus, Ehrlich. In short, it runs like this:
as §1

Assay [10] can be described thus: Growth inhibition of EAC cells at 250 ug/mL after 3 hrs. To be noted: Mus musculus, Ehrlich. In short, it runs like this: as §1
A short description of assay [11]: Growth inhibition of EAC cells at 15.63 ug/mL after 3 hrs. The conditions noted are these: Mus musculus, Ehrlich. A digest of the protocol:
as §1

A short description of assay [12]: Growth inhibition of EAC cells after 3 hrs. The conditions noted are these: Mus musculus, Ehrlich. In short, it runs like this: as §1

Consider `O=c1[nH]cc(F)c(=O)[nH]1` [FLUOROURACIL], for which the inhibition at 3.91 µg/mL was 42.1% in assay [1] and 17.9% in assay [6]. Also, the inhibition at 7.81 µg/mL in assay [2] was determined as 65.8%; in assay [9] it was 32.1%. In addition, in [3], at 31.25 µg/mL the inhibition was 100%. The inhibition at 500 µg/mL in assay [4] amounted to 100%. Besides, the inhibition at 15.63 µg/mL was 73.7% in assay [5] and 60.7% in assay [11]. For the same molecule, the CC50 amounted to 37.4 µM in assay [7] and 90.5 µM in assay [12]. The molecule also gave an inhibition at 62.5 µg/mL in [8] of 100%. In addition, at 250 µg/mL the inhibition in assay [10] was 100%.
